Measured values as given in the M2OR odorant receptor database.

Tests used:
Conditions in all cases: stereoisomer not certain
[1] = molecular target: T1, OR10G2 (Homo sapiens) (UniProt Q8NGC3)
T1 sequence (whole entry): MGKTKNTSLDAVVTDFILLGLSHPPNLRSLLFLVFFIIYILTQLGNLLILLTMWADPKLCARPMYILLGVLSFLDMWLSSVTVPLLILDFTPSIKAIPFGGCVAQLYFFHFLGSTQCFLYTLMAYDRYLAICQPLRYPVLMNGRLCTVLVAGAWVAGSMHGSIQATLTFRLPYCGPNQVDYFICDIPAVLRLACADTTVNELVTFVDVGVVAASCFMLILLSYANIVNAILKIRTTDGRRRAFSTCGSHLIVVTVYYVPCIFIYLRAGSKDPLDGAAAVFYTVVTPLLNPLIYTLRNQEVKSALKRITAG
In short: (§1)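 Whether a receptor–molecule pair is responsive (active) rests on the original authors' judgment that its measured signal was statistically different from baseline. Pairs without that judgment are non-responsive (inactive). Sources used varied assay methods, commonly transient luciferase assays in mammalian cell lines.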

[2] = molecular target: T2, OR10G3 (Homo sapiens) (UniProt Q8NGC4)
T2 sequence (whole entry): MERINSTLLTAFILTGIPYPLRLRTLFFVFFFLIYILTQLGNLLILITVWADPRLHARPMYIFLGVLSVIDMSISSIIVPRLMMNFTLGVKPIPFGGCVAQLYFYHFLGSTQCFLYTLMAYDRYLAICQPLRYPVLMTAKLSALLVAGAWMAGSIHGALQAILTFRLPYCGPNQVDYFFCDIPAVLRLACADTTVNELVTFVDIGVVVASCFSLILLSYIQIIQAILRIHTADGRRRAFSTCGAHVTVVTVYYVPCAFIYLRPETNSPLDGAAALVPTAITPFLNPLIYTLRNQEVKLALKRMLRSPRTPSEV
In short: as §1

[3] = molecular target: T3, OR10G4 (Homo sapiens) (UniProt Q8NGN3)
T3 sequence (whole entry): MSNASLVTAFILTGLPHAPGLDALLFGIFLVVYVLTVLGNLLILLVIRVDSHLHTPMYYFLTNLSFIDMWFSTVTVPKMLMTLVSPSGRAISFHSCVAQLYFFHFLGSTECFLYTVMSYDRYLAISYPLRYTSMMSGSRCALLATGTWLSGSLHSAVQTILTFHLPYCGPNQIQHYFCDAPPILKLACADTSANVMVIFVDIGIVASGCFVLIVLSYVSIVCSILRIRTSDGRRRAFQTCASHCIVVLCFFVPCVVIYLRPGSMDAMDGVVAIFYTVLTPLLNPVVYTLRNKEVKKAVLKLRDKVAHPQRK
In short: as §1

[4] = molecular target: T4, OR10G6 (Homo sapiens) (UniProt Q8NH81)
T4 sequence (whole entry): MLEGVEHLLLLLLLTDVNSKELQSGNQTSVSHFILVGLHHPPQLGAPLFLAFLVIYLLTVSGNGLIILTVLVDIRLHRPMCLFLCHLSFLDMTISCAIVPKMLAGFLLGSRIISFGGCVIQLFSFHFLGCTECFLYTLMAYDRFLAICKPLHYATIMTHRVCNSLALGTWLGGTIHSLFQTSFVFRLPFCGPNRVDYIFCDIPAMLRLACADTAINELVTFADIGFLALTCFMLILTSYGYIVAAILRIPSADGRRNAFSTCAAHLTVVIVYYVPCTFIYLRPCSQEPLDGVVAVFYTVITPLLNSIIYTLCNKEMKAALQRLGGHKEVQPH
In short: as §1

[5] = molecular target: T5, OR10G7 (Homo sapiens) (UniProt Q8NGN6)
T5 sequence (whole entry): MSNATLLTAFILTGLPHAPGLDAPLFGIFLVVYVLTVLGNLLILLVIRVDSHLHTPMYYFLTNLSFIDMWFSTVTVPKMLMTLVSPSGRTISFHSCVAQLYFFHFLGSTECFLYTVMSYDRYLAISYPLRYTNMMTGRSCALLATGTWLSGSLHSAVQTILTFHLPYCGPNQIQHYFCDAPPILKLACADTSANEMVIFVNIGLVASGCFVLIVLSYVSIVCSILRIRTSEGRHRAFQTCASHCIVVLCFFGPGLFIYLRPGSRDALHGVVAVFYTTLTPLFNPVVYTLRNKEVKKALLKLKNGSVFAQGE
In short: as §1

[6] = molecular target: T6, OR10G8 (Homo sapiens) (UniProt Q8NGN5)
T6 sequence (whole entry): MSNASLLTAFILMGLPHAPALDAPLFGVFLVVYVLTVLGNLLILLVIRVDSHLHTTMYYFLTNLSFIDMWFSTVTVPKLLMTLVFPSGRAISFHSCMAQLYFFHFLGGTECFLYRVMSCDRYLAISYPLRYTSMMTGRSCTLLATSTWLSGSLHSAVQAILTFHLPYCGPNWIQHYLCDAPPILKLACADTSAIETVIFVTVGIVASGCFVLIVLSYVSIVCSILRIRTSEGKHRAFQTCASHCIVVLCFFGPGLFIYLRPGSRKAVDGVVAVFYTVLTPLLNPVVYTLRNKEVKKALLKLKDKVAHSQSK
In short: as §1

[7] = molecular target: T7, OR10G9 (Homo sapiens) (UniProt Q8NGN4)
T7 sequence (whole entry): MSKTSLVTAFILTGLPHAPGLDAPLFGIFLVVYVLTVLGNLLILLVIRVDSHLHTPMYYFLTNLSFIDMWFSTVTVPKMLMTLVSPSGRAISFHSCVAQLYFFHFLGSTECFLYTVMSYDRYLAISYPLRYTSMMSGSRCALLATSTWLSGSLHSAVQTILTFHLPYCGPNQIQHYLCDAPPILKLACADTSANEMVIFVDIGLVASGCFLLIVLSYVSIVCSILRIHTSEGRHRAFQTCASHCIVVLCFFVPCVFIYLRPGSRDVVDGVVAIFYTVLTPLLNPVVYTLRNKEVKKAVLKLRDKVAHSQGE
In short: as §1

[8] = molecular target: T8, OR10H1 (Homo sapiens) (UniProt Q9Y4A9)
T8 sequence (whole entry): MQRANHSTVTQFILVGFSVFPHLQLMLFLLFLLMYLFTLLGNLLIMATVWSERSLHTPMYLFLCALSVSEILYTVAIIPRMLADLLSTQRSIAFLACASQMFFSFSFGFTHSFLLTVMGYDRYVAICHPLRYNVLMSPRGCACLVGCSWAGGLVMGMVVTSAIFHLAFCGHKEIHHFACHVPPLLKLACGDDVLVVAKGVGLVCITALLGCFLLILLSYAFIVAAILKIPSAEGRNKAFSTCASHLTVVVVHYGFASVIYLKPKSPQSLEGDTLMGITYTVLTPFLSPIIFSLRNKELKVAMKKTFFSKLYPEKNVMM
In short: as §1

[9] = molecular target: T9, OR10H2 (Homo sapiens) (UniProt O60403)
T9 sequence (whole entry): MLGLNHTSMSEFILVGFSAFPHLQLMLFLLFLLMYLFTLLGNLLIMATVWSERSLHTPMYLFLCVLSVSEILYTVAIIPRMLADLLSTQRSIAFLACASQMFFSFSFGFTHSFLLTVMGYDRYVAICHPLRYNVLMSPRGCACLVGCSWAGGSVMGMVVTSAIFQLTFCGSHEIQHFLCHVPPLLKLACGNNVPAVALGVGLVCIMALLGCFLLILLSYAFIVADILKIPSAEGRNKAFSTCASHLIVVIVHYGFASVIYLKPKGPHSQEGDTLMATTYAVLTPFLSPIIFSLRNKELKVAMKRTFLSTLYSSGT
In short: as §1

Measured: odorant receptor agonist call;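 note: active if original authors judged signal statistically different from baseline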

CCCCCC(=O)C(C)C(C)=O (centres undefined)
inactive: all assays above
